# Calls of active or inactive are those of the source. The calls are words filed in the database; no cut-off is given here.
# Key:
# [1] = system: Plutella xylostella; assay: Induction of response in unmated male Plutella xylostella (diamondback moth) assessed as landing moth level at 10 uL in presence of synthetic pheromone measured after 10 min by wind tunnel bioassays (Rvb hexane = 0%); assay type: functional
# Summary of the method: (§1)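 Wind tunnel 240 × 30 × 30 cm. Moths acclimatized in the room ≥3 h beforehand. Filter-paper dispenser (4 × 2 cm) hung 15 cm high, loaded with 10 µL of GLV, synthetic pheromone (Z11-16:Ald/Z11-16:Ac/Z11-16:OH 1:1:0.01), a 1:1 mix, or hexane. Two moths released per replicate and watched 10 min; 20 replicates (40 insects) per treatment. Hexane control run twice daily; one treatment per day, tunnel washed between treatments.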
# [2] = system: Plutella xylostella; assay: Induction of response in unmated male Plutella xylostella (diamondback moth) assessed as flying moth level at 10 uL in presence of synthetic pheromone measured after 10 min by wind tunnel bioassays (Rvb hexane = 5%); assay type: functional; summary of the method: as §1
# [3] = system: Plutella xylostella; assay: Induction of response in mated female Plutella xylostella (diamondback moth) assessed as landing moth level at 10 uL measured after 10 min by wind tunnel bioassays (Rvb hexane = 0%); assay type: functional; summary of the method: as §1
# [4] = system: Plutella xylostella; assay: Induction of response in mated female Plutella xylostella (diamondback moth) assessed as flying moth level at 10 uL measured after 10 min by wind tunnel bioassays (Rvb hexane = 5%); assay type: functional; summary of the method: as §1
# [5] = system: Plutella xylostella; assay: Induction of response in unmated female Plutella xylostella (diamondback moth) assessed as landing moth level at 10 uL measured after 10 min by wind tunnel bioassays (Rvb hexane = 0%); assay type: functional; summary of the method: as §1
# [6] = system: Plutella xylostella; assay: Induction of response in unmated female Plutella xylostella (diamondback moth) assessed as flying moth level at 10 uL measured after 10 min by wind tunnel bioassays (Rvb hexane = 5%); assay type: functional; summary of the method: as §1
# [7] = system: Plutella xylostella; assay: Induction of response in mated male Plutella xylostella (diamondback moth) assessed as landing moth level at 10 uL measured after 10 min by wind tunnel bioassays (Rvb hexane = 0%); assay type: functional; summary of the method: as §1
# [8] = system: Plutella xylostella; assay: Induction of response in mated male Plutella xylostella (diamondback moth) assessed as flying moth level at 10 uL measured after 10 min by wind tunnel bioassays (Rvb hexane = 0%); assay type: functional; summary of the method: as §1
# [9] = system: Plutella xylostella; assay: Induction of response in unmated male Plutella xylostella (diamondback moth) assessed as landing moth level at 10 uL measured after 10 min by wind tunnel bioassays (Rvb hexane = 0%); assay type: functional; summary of the method: as §1
# [10] = system: Plutella xylostella; assay: Induction of response in unmated male Plutella xylostella (diamondback moth) assessed as flying moth level at 10 uL measured after 10 min by wind tunnel bioassays (Rvb hexane = 5%); assay type: functional; summary of the method: as §1
# [11] = system: Plutella xylostella; assay: Induction of response in mated female Plutella xylostella (diamondback moth) assessed as landing moth level at 10 uL in presence of synthetic pheromone measured after 10 min by wind tunnel bioassays (Rvb hexane = 0%); assay type: functional; summary of the method: as §1
# [12] = system: Plutella xylostella; assay: Induction of response in mated female Plutella xylostella (diamondback moth) assessed as flying moth level at 10 uL in presence of synthetic pheromone measured after 10 min by wind tunnel bioassays (Rvb hexane = 5%); assay type: functional; summary of the method: as §1
# [13] = system: Plutella xylostella; assay: Induction of response in unmated female Plutella xylostella (diamondback moth) assessed as landing moth level at 10 uL in presence of synthetic pheromone measured after 10 min by wind tunnel bioassays (Rvb hexane = 0%); assay type: functional; summary of the method: as §1
# [14] = system: Plutella xylostella; assay: Induction of response in unmated female Plutella xylostella (diamondback moth) assessed as flying moth level at 10 uL in presence of synthetic pheromone measured after 10 min by wind tunnel bioassays (Rvb hexane = 5%); assay type: functional; summary of the method: as §1
# [15] = system: Plutella xylostella; assay: Induction of response in mated male Plutella xylostella (diamondback moth) assessed as landing moth level at 10 uL in presence of synthetic pheromone measured after 10 min by wind tunnel bioassays (Rvb hexane = 0%); assay type: functional; summary of the method: as §1
# [16] = system: Plutella xylostella; assay: Induction of response in mated male Plutella xylostella (diamondback moth) assessed as flying moth level at 10 uL in presence of synthetic pheromone measured after 10 min by wind tunnel bioassays (Rvb hexane = 0%); assay type: functional; summary of the method: as §1
# [17] = system: Plutella xylostella; assay: Potentiation of synthetic pheromone attractant activity in female Plutella xylostella (diamondback moth) in cabbage field assessed as female moth attraction level using sticky traps baited with compound and synthetic pheromone at 1:1 ratio by field trapping method relative to synthetic pheromone alone; assay type: functional
# [18] = system: Plutella xylostella; assay: Potentiation of synthetic pheromone attractant activity in female Plutella xylostella (diamondback moth) in cabbage field assessed as female moth attraction level using sticky traps baited with compound and synthetic pheromone at 1:1 ratio by field trapping method relative to compound alone; assay type: functional
# [19] = system: Plutella xylostella; assay: Attractant activity in male Plutella xylostella (diamondback moth) in cabbage field assessed as moth capture level using sticky traps baited with compound by field trapping method; assay type: functional, organism-based
# [20] = system: Plutella xylostella; assay: Potentiation of synthetic pheromone attractant activity in male Plutella xylostella (diamondback moth) in cabbage field assessed as moth capture level using sticky traps baited with compound and synthetic pheromone at 1:1 ratio by field trapping method relative to synthetic pheromone alone; assay type: functional
Compound,Activity [1] [%],Activity [2] [%],Activity [3] [%],Activity [4] [%],Activity [5] [%],Activity [6] [%],Activity [7] [%],Activity [8] [%],Activity [9] [%],Activity [10] [%],Activity [11] [%],Activity [12] [%],Activity [13] [%],Activity [14] [%],Activity [15] [%],Activity [16] [%],fold change (FC) [17],fold change (FC) [18],Activity [19],Activity [20] [%]
CCCCCCOC(C)=O [HEXYL ACETATE],55,60,10,5,0,5,5,0,5,10,15,20,0,5,5,0,–,–,–,–
CCC/C=C/C=O,85,90,50,55,15,20,15,20,20,30,50,50,20,25,25,25,–,–,–,–
CCCCCCO [1-HEXANOL],70,75,20,15,5,5,5,0,5,15,25,25,5,5,10,5,–,–,–,–
C=CC(O)CCC (stereo unspecified),60,65,20,10,5,0,5,0,10,20,20,35,5,0,10,5,–,–,–,–
CCCCCC=O [HEXANAL],75,80,25,30,5,5,10,5,10,10,25,35,10,10,10,5,–,–,–,–
CC/C=C\CCO [CIS-3-HEXENOL],80,85,40,40,15,10,10,0,15,25,45,40,20,10,20,15,–,–,–,–
CC/C=C\CCOC(C)=O [(Z)-hex-3-en-1-yl acetate],95,100,55,60,25,20,20,30,25,40,60,65,30,25,35,35,6,3,inactive,20
